Rows were chosen to be rich in hits. Some 5.7% of all compounds tested hit in one or more screens of this group.
Beta cell apopt: beta cell apoptosis inhibition; INS-1E cytokine-induced death, ATP luminescence, 48 h; percent of positive-control rescue, neutral wells zero; AID 435005; protection from apoptosis, % (test concentration not listed); 0.8% of 300,000 active;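 active = Every replicate reaches about 75%, or at least half do and their mean reaches it too, limit read from the data; inconclusive = At least half of replicates reach the limit but their mean does not; inactive = Under half of replicates reach the limit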;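 also: 0% = cytokine-treated negative control wells and 100% = positive control rescue; higher means more ATP so stronger rescue from cytokine killing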
CSC inhib: blocks cancer stem cells; cancer stem cell-like cells viability, luminescence; inhibition, % at 7.5 µM; 1.1% of 300,000 active; in the data active = inhibition above about 75%; inconclusive = no clear call, values can overlap the other calls; tested in HMLE shEcad cells
Calb FLC: C. albicans growth modulation with fluconazole; growth inhibition, % (test concentration not listed); C. albicans CaCi-2 (fluconazole-resistant clinical isolate) + fluconazole, Alamar Blue growth, 48 h; 0.57% of 300,000 active; AID 1979;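 active = growth inhibition above about 58% in most replicates, limit read from the data, passing the limit was not always enough; inconclusive = exactly half the replicates above a set limit; inactive = most replicates below a set limit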;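 also: all wells also contain fluconazole at 8 µg/ml as a sub-toxic cotreatment; 0% = median of DMSO wells and 100% = median of geldanamycin control wells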
SKKanGAS inh: inhibitors of SKKanGAS S. pyogenes growth in kanamycin (SK-promoter or general growth effect) | AID 1662 | inhibition, % at 7.5 µM | BacTiter-Glo, 6 h | 1.3% of 300,000 active;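 active = mean replicate score, as percent of positive control median, at least 50; inconclusive = mean below 50 but one replicate at or above 50; inactive = mean and every replicate below 50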;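 also: strain carries kanamycin resistance gene driven by streptokinase promoter and grows in 40 µg/ml kanamycin; loss of luminescence reflects streptokinase promoter inhibition or plain growth inhibition; 0% = median of DMSO wells and 100% = positive control at its reference dose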
T cruzi repl: blocks replication of Trypanosoma cruzi; T. cruzi beta-gal in NIH3T3, luminescence, 90 h; inhibition, % (no concentration beside the values); 1.4% of 300,000 active;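 active = mean inhibition across valid replicates above about 55%, limit read from the data; inconclusive = mean below that limit but half or more replicates reach it; inactive = mean below it, under half of replicates reach it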;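 also: signal also drops with host cell toxicity which is not excluded here; 0% = plate median of DMSO wells and 100% = zero luminescence signal; higher percent means less beta-gal luminescence so fewer parasites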
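Material: NIH/3T3 host cells with β-galactosidase reporter T. cruzi; Input: 5,000 host fibroblasts per well; Medium: DMEM, 2% fetal bovine serum; Compound: 50 nL DMSO compound solution per well; Schedule: 3 h host attachment, then at least 90 h co-culture; Detection: luminescent β-galactosidase signal after 60 min lysis.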
Mdm2 MdmX PPI: inhibitors of human Mdm2/MdmX interaction; inhibition, % at 8 µM; AID 485346; O15151+Q00987; SaOS-2 split-luciferase Mdm2/MdmX complementation, luminescence; 3% of 330,000 active;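 active = inhibition of at least 50% at 8 µM in the primary screen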
Target sequence (O15151 whole entry, looked up): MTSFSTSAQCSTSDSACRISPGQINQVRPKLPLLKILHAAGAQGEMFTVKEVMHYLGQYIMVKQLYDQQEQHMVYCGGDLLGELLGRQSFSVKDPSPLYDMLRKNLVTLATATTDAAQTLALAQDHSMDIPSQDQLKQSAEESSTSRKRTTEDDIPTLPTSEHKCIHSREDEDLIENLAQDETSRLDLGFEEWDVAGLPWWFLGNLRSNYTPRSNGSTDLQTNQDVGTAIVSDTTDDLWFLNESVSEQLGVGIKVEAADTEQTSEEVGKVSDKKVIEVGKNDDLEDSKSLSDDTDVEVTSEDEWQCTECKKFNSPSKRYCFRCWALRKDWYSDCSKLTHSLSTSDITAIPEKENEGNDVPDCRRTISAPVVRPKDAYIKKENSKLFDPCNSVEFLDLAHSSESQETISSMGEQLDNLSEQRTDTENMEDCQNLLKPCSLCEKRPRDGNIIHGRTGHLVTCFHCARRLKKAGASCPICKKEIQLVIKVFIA
Target sequence (Q00987 whole entry, looked up): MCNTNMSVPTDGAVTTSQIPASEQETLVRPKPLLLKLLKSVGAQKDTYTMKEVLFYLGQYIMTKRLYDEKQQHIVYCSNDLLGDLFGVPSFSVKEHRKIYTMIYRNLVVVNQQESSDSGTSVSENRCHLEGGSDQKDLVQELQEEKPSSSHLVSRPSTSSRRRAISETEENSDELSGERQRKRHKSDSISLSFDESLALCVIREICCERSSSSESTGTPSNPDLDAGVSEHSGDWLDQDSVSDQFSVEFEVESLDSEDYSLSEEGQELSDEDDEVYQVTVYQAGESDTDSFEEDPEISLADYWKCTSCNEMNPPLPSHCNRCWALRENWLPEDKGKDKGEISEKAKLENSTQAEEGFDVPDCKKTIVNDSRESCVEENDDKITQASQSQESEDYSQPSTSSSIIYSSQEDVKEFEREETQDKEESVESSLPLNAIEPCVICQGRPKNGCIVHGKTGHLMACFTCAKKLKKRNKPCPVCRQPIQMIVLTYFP
Mdm2-MdmX conf: human Mdm2/MdmX binding inhibition, confirmed. shares compounds with Mdm2 MdmX PPI. luminescent assay. inhibition, % at 8 µM. 55% of 10,000 active. AID 489028; in the data active = inhibition above about 40%
FLuc counter: counter-screen for Mdm2/MdmX inhibitors: full-length luciferase. shares compounds with Mdm2 MdmX PPI. SaOS-2 full-length luciferase counterscreen, luminescence. inhibition, % at 8 µM. 77% of 6,200 active. AID 504607;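 active = mean inhibition at 8 µM reaching about 37%, which flags the compound as non-specific, limit read from the data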;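 also: p53-null SaOS-2 cells with luciferase driven by a doxycycline-inducible promoter; compound on cells about two nights before reading with doxycycline added after day one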
* marks the source's active call; other numbers are inactive results.

Results for O=C(/C=C/c1cccc(C(F)(F)F)c1)NNC(=O)c1ccncc1 ?
Mdm2 MdmX PPI: -12

Results for COc1cc(NC(=O)c2ccc(F)cc2)c(OC)cc1Cl ?
CSC inhib: -7; Calb FLC: 8; SKKanGAS inh: -4; T cruzi repl: -26; Mdm2 MdmX PPI: 11

What do the screens show for `COc1ccc(/C=N/Nc2cc(C)nc3ccc(OC)cc23)c(OC)c1`?
Beta cell apopt: 117*; CSC inhib: 101*; Calb FLC: -31; SKKanGAS inh: -4; T cruzi repl: 58*; Mdm2 MdmX PPI: 100*; Mdm2-MdmX conf: 99*; FLuc counter: 51*

What do the screens show for `O=C(CSC1CCCCC1)N1CCN(c2ccccc2)CC1`?
Beta cell apopt: 2; CSC inhib: -11; Calb FLC: -5; SKKanGAS inh: 12; T cruzi repl: -8; Mdm2 MdmX PPI: -9

Results for Cc1ccc(N2CN(Cc3cccnc3)CNC2=S)cc1 ?
Beta cell apopt: -3; CSC inhib: -16; Calb FLC: 6; SKKanGAS inh: -3; T cruzi repl: inconclusive; Mdm2 MdmX PPI: -1

What do the screens show for `CCN1CCN(CCCNC(=O)c2ccc(/C=C3/Sc4ccccc4N(Cc4ccccc4F)C3=O)cc2)CC1`?
Beta cell apopt: 4; CSC inhib: 104*; Calb FLC: 3; SKKanGAS inh: 8; T cruzi repl: 57*; Mdm2 MdmX PPI: 94*; Mdm2-MdmX conf: 74*; FLuc counter: 24

Results for CC[C@H](C)[C@@H]1NC(=O)[C@H]([C@@H](C)CC)NC(=O)[C@@H](CC(C)C)NC(=O)[C@H](Cc2ccccc2)NC(=O)[C@H](Cc2ccccc2)NC(=O)[C@@H]2CCCN2C(=O)[C@@H]2CCCN2C(=O)[C@H](C(C)C)NC(=O)[C@H](CC(C)C)NC1=O ?
Beta cell apopt: 5; Mdm2 MdmX PPI: 52*; Mdm2-MdmX conf: 12

How did Cc1cc(C)n(-c2nnc3n2N=C(c2c[nH]c4ccccc24)CS3)n1 do in these assays?
Beta cell apopt: -5; CSC inhib: 43; Calb FLC: -7; SKKanGAS inh: -14; T cruzi repl: -1; Mdm2 MdmX PPI: 56*; Mdm2-MdmX conf: 46*; FLuc counter: 50*

What do the screens show for `O=[N+]([O-])c1ccc(S(=O)(=O)Nc2nc(-c3ccccc3)cs2)cc1`?
CSC inhib: 11; Calb FLC: 27; SKKanGAS inh: 19; T cruzi repl: 15; Mdm2 MdmX PPI: 9

How did COc1ccc(CNC(=O)CN(c2ccc(C)cc2)S(=O)(=O)c2c(C)nn(C)c2C)cc1 do in these assays?
Beta cell apopt: 6; CSC inhib: 5; Calb FLC: 4; SKKanGAS inh: 1; T cruzi repl: -5; Mdm2 MdmX PPI: 9

How did COC(=O)C1=C[C@@H](C(=O)OC)[C@@H]2C3=C(C(=O)[C@@]2(C)NC(=O)c2ccccc2)[C@H](C)C(C(=O)OC)=C(C(=O)OC)[C@@H]3C1 do in these assays?
Beta cell apopt: -3; CSC inhib: 1; Calb FLC: 5; SKKanGAS inh: 1; T cruzi repl: -5; Mdm2 MdmX PPI: 26

How did Fc1ccc2c(Cl)c(-c3nnc(-c4cccs4)o3)sc2c1 do in these assays?
Beta cell apopt: -6; CSC inhib: -11; Calb FLC: 3; SKKanGAS inh: -3; T cruzi repl: -1; Mdm2 MdmX PPI: 84*; Mdm2-MdmX conf: -138

What do the screens show for `O=C(N/N=C/c1ccc([N+](=O)[O-])o1)c1ccncc1`?
Beta cell apopt: -24; CSC inhib: -5; Calb FLC: -1; SKKanGAS inh: 10; T cruzi repl: 22; Mdm2 MdmX PPI: 18

Results for Nc1ncnc2c1ncn2[C@@H]1O[C@H](CNC(=O)[C@H]2CCC(=O)N2)[C@@H](O)[C@H]1O ?
Mdm2 MdmX PPI: 3

What do the screens show for `COc1cccc(/C=C/c2ccc3cccc(O)c3n2)c1OC`?
Beta cell apopt: 51; CSC inhib: 66; Calb FLC: 4; SKKanGAS inh: 86*; T cruzi repl: 41; Mdm2 MdmX PPI: 70*; Mdm2-MdmX conf: -95

What do the screens show for `N/C(=N\OC(=O)c1cnn(-c2ccccc2)c1C(F)(F)F)c1cc(C(F)(F)F)cc(C(F)(F)F)c1`?
Beta cell apopt: -2; CSC inhib: -18; Calb FLC: 3; SKKanGAS inh: 12; T cruzi repl: -12; Mdm2 MdmX PPI: 52*; Mdm2-MdmX conf: 19

What do the screens show for `O=C(CC(Nc1ccccc1)C(=O)O)c1ccccc1` (stereo not drawn)?
Beta cell apopt: 0; CSC inhib: -12; Calb FLC: 3; SKKanGAS inh: 5; T cruzi repl: 45; Mdm2 MdmX PPI: -83

Results for CCc1ccn2cc(-c3ccc4c(c3)OCO4)nc2c1 ?
Beta cell apopt: 21; CSC inhib: 78*; Calb FLC: 0; SKKanGAS inh: 47; T cruzi repl: 4; Mdm2 MdmX PPI: 62*; Mdm2-MdmX conf: 53*; FLuc counter: 92*

Results for Cc1cc(NC(=O)CCCN2C(=O)/C(=C/c3ccccc3Cl)SC2=S)no1 ?
Beta cell apopt: -2; CSC inhib: -8; Calb FLC: -1; SKKanGAS inh: 1; T cruzi repl: 4; Mdm2 MdmX PPI: 68*; Mdm2-MdmX conf: 43*; FLuc counter: 58*

How did Oc1ccccc1-c1nnc(SCCN2CCOCC2)n1Cc1ccccc1 do in these assays?
Beta cell apopt: 60; CSC inhib: 20; Calb FLC: 7; SKKanGAS inh: -3; T cruzi repl: -4; Mdm2 MdmX PPI: 69*; Mdm2-MdmX conf: 19

How did COc1ccccc1NC(=O)c1cc(-c2cc(OC)c(OC)c(OC)c2)nc2ccccc12 do in these assays?
Beta cell apopt: 9; CSC inhib: 25; Calb FLC: -4; SKKanGAS inh: 7; T cruzi repl: 34; Mdm2 MdmX PPI: 55*; Mdm2-MdmX conf: 29

What do the screens show for `Oc1ccc(N=Nc2ccc3c(c2)OCCO3)c2cccnc12`?
Calb FLC: 100*; SKKanGAS inh: 88*; T cruzi repl: 83*; Mdm2 MdmX PPI: 77*; Mdm2-MdmX conf: 89*; FLuc counter: 53*

What do the screens show for `O=C(Nc1cc(F)cc(F)c1)c1ccc(NCCc2ccccc2)c([N+](=O)[O-])c1`?
Beta cell apopt: 7; CSC inhib: -6; Calb FLC: -1; SKKanGAS inh: -1; T cruzi repl: -8; Mdm2 MdmX PPI: 18

What do the screens show for `C=C1C(=O)C=C[C@]2(C)C[C@@H]3OC(=O)[C@](C)(O)[C@H]3C[C@@H]12`?
CSC inhib: inconclusive; Calb FLC: 24; SKKanGAS inh: 6; T cruzi repl: -40; Mdm2 MdmX PPI: 73*; Mdm2-MdmX conf: 47*; FLuc counter: 25
